This is a sample that favours compounds with a hit; in the whole collection about 12% have one here.
Rad51 HR inh: blocks human Rad51 in homologous recombination; Q06609; hRad51 DNA strand exchange, fluorescence dequenching; inhibition, % at 10 µM; 0.085% of 200,000 active; AID 1385;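 active = inhibition above 40% at the single screening dose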;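 note: 0% = DMSO control wells and 100% = blanks with heterologous ssDNA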
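material = hRad51 filaments on single-stranded DNA | timing = filaments 15 min 37 °C, then compound 30 min | signal = FRET fluorescence dequenching, excitation 485 nm, emission 520 nm | benchmarks = control wells and blank wells on each plate | evaluation = percent inhibition relative to plate controls and blanks | compound = 10 µM final, single point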
Arbovirus inh: arbovirus infection inhibition. AID 1251. arbovirus infection cell-based antiviral screen. inhibition, % at 10 µM. 0.37% of 200,000 active; in the data active = inhibition above about 30%
PKD1 kinase inh: blocks activity of human protein kinase D1; AID 797; inhibition, % (concentration not given with the values); Q15139; 0.056% of 200,000 active; PKD1 kinase fluorescence polarization assay
Target sequence (Q15139 whole entry, looked up): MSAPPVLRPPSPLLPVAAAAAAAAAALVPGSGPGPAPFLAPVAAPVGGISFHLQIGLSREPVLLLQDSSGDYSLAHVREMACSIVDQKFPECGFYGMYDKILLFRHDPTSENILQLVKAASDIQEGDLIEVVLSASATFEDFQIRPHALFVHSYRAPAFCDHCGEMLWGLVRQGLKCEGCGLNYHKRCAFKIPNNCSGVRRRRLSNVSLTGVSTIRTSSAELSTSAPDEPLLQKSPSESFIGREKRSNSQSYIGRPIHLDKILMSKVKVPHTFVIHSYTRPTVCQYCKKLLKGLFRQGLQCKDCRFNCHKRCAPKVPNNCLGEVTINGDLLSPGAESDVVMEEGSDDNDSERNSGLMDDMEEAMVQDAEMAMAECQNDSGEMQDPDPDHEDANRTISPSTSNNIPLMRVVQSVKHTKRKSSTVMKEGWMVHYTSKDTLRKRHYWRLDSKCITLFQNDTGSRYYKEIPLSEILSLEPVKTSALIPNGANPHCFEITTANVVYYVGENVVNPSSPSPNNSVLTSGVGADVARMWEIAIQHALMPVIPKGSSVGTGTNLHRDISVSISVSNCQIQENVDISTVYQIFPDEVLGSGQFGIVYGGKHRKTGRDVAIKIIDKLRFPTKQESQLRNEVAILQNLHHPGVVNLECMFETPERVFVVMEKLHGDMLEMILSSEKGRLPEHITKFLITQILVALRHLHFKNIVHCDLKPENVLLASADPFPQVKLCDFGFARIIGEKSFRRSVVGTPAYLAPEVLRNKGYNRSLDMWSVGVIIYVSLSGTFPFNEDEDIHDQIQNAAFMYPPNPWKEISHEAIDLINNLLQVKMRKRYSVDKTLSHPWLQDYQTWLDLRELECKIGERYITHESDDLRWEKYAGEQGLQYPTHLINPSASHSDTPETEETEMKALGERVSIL
CHOP inh: inhibitors of CHOP induction in ER stress response; CHO-K1 CHOP-promoter luciferase, tunicamycin-induced, 15-18 h; inhibition, % at 10 µM; 3.8% of 220,000 active; AID 2732;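 active = compounds that reduced the stress-induced luciferase reporter signal by more than about 70% of percent inhibition, limit read from the data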;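 note: 0% = tunicamycin plus vehicle and 100% = wells without tunicamycin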
Lmaj promast: inhibitors of Leishmania major promastigote growth. 9% of 200,000 active. Leishmania major promastigotes, resazurin fluorescence viability. AID 1063. inhibition, % at 10 µM;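 note: promastigotes grown with compound for 44 hours at 28 °C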
Wee1 stabilizer: blocks degradation of human Wee1 kinase | reporter increase, % at 5 µM | 1.2% of 220,000 active | HeLa Luc-Wee1K328M stability, luciferase luminescence; 100% = proteasome inhibitor MG132 effect | AID 1321 | P30291;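 active = activation above the mean of all tested compounds plus 3 SD, set per screening run, cut at about 8.8% in these data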;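 note: cells exposed to compound for 20 h before luminescence read; 0% = DMSO alone and 100% = MG132 at 30 µM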
* marks the source's active call; other numbers are inactive results. Cut-off read from the data, not from the text of the source, unless noted: active = inhibition above about 50%; inactive = the rest.

Screening Cc1ccc2cccc(S(=O)(=O)Nc3ccc4c(c3)OCO4)c2n1 returned Rad51 HR inh -1, Arbovirus inh 10, PKD1 kinase inh -3, CHOP inh 34, Lmaj promast 96* and Wee1 stabilizer 2.
Screening O=C1C2C3C=CC(C4CC34)C2C(=O)N1/N=C/c1cccs1 (stereo unspecified) returned Arbovirus inh -9, PKD1 kinase inh 1, CHOP inh 2, Lmaj promast -3 and Wee1 stabilizer 1.
`C/C(=N/O)c1no[n+]([O-])c1/C(C)=N\O` gave CHOP inh 20 and Wee1 stabilizer 0.
Screening Cc1cccc(C)c1OCC(O)CN (stereo unspecified) returned Rad51 HR inh 8, Arbovirus inh 17, PKD1 kinase inh 4, CHOP inh -22, Lmaj promast 7 and Wee1 stabilizer 2.
OCCC1CN(Cc2cc3c(cc2Cl)OCO3)CCN1Cc1ccccc1 (stereo unspecified) was read as Rad51 HR inh 12, Arbovirus inh -10, PKD1 kinase inh -1, CHOP inh 12, Lmaj promast 9 and Wee1 stabilizer -1.
Screening Cn1c(NC(=O)/C=C/c2ccccc2)cc(=O)n(C)c1=O returned Rad51 HR inh -1, Arbovirus inh 7, PKD1 kinase inh -17, CHOP inh -15, Lmaj promast -3 and Wee1 stabilizer 8.9*.
For COc1cccc(NC(=O)Cn2c(=O)c3c(ncn3Cc3ccccc3)n(Cc3ccccc3)c2=O)c1 the results were Rad51 HR inh 13, Arbovirus inh -19, PKD1 kinase inh -4, CHOP inh 30, Lmaj promast 69* and Wee1 stabilizer 1.
For CNc1nc(-c2ccccc2)nnc1C(F)(F)F the results were Rad51 HR inh -4, Arbovirus inh -5, PKD1 kinase inh -4, CHOP inh -7, Lmaj promast 1 and Wee1 stabilizer -3.
Screening Cc1ccc(Cn2c(=O)n(-c3ccccc3)c(=O)c3ccc(C(=O)NCc4ccco4)cc32)cc1 returned Arbovirus inh 2, PKD1 kinase inh -10, CHOP inh 84*, Lmaj promast -3 and Wee1 stabilizer -1.
CCc1ccc(NC(=O)c2cccnc2)cc1 was read as Rad51 HR inh -1, Arbovirus inh 5, PKD1 kinase inh -2, CHOP inh -6, Lmaj promast -7 and Wee1 stabilizer 6.
For Cn1cc(-c2ccc(Cl)cc2)cc(C#N)c1=O the results were Rad51 HR inh 11, Arbovirus inh 3, PKD1 kinase inh -11, CHOP inh 2, Lmaj promast -4 and Wee1 stabilizer 0.
Screening COc1cc(CNCCNC(=O)c2nonc2N)ccc1OCc1ccc(Cl)cc1 returned Rad51 HR inh -4, Arbovirus inh -36, PKD1 kinase inh -4, CHOP inh 42, Lmaj promast 98* and Wee1 stabilizer 2.
`CCOC(=O)CC/C(C)=N\N=C1\SC(CC(=O)O)C(=O)N1c1ccccc1` (stereo unspecified) gave Rad51 HR inh 23, CHOP inh 3 and Wee1 stabilizer 0.
CCOC(=O)c1sc2nc(C(C)C)c3c(c2c1N)CC(C)(C)OC3 was read as Rad51 HR inh 8, Arbovirus inh -4, PKD1 kinase inh 1, CHOP inh 70*, Lmaj promast -1 and Wee1 stabilizer 0.
Screening CC(=O)c1ccc(NC(=O)COC(=O)CCN2C(=O)c3cccc([N+](=O)[O-])c3C2=O)cc1 returned Rad51 HR inh 5, Arbovirus inh 0, PKD1 kinase inh -6, CHOP inh 9, Lmaj promast -3 and Wee1 stabilizer -2.
Screening COCCNC(=S)N1CCCC(CO)C1 (stereo unspecified) returned Rad51 HR inh 9, Arbovirus inh -2, PKD1 kinase inh 2, CHOP inh -7, Lmaj promast -8 and Wee1 stabilizer -1.
Screening CSCCC(N=C(NS(=O)(=O)c1ccc(Br)cc1)c1ccccc1)C(=O)O (stereo unspecified) returned Rad51 HR inh 0, Arbovirus inh 3, PKD1 kinase inh 0, CHOP inh -5, Lmaj promast -4 and Wee1 stabilizer 2.
`CCOc1ccc(NC(=O)C2CC(=O)N(CC)C(=Nc3ccc4c(c3)OCO4)S2)cc1` (stereo unspecified) gave Rad51 HR inh 1, Arbovirus inh -7, PKD1 kinase inh 0, CHOP inh 72*, Lmaj promast -1 and Wee1 stabilizer 3.
Cc1[nH]c2ccccc2c1C(=O)/C=C/c1ccccc1Cl was read as Rad51 HR inh -3, Arbovirus inh -1, PKD1 kinase inh -10, CHOP inh 90*, Lmaj promast 4 and Wee1 stabilizer 2.
COc1ccc(N2CCN(C(=S)NC(C)c3ccccc3)CC2)cc1 (stereo unspecified) was read as Rad51 HR inh 10, Arbovirus inh 1, PKD1 kinase inh -5, CHOP inh 15, Lmaj promast -3 and Wee1 stabilizer 4.
For CN(Cc1c(C(=O)N2CCc3ccccc3C2)nc2ccc(Cl)cn12)C(C1CC1)C1CC1 the results were Rad51 HR inh -2, Arbovirus inh -7, PKD1 kinase inh -8, CHOP inh 62, Lmaj promast 6 and Wee1 stabilizer 0.
Screening CC(=O)/C(=N\Nc1ccc(C)cc1)Sc1nncn1C returned Rad51 HR inh 9, Arbovirus inh -32, PKD1 kinase inh -3, CHOP inh 3, Lmaj promast -6 and Wee1 stabilizer 2.
COC(=O)c1cc(=O)n(CCc2ccccc2)c(=Nc2ccc(F)cc2)s1 was read as Rad51 HR inh -1, Arbovirus inh -39, PKD1 kinase inh -8, CHOP inh 5, Lmaj promast 90* and Wee1 stabilizer -3.
Screening Cn1cnnc1Sc1ccc(/C=C/C(=O)c2ccc(O)cc2)cc1[N+](=O)[O-] returned Rad51 HR inh 12, Arbovirus inh -4, PKD1 kinase inh -6, CHOP inh -2, Lmaj promast 100* and Wee1 stabilizer 1.
For Fc1ccccc1Cc1noc(CN2CCC(OCc3cccnc3)CC2)n1 the results were Rad51 HR inh -2, Arbovirus inh 4, PKD1 kinase inh 3, CHOP inh -14, Lmaj promast 12 and Wee1 stabilizer 0.
`Cc1c(-n2c(SCC(=O)C(C)(C)C)nc3ccccc3c2=O)c(=O)n(-c2ccccc2)n1C` gave Rad51 HR inh 15, Arbovirus inh 0, PKD1 kinase inh -4, CHOP inh 8, Lmaj promast -5 and Wee1 stabilizer -1.
For CCCCN1CCc2c1nc1ccc(Br)cc1c2N the results were Rad51 HR inh -9, Arbovirus inh 15, PKD1 kinase inh -2, CHOP inh 3, Lmaj promast 101* and Wee1 stabilizer -2.
Screening Cc1nnc(-c2cccc(Br)c2)c2cn(-c3cccc(Br)c3)nc12 returned Rad51 HR inh -7, Arbovirus inh -3, PKD1 kinase inh -9, CHOP inh 75*, Lmaj promast 40 and Wee1 stabilizer -1.
`Cc1c(Br)c([N+](=O)[O-])nn1CC(=O)NCc1ccccc1` gave Rad51 HR inh 6, Arbovirus inh 0, PKD1 kinase inh -1, CHOP inh 5, Lmaj promast 3 and Wee1 stabilizer 1.
For COc1ccc(C(=O)/C=C/c2cc(OC)c(O)c(OC)c2)c(F)c1 the results were Rad51 HR inh 1, Arbovirus inh -31, PKD1 kinase inh -1, CHOP inh -5, Lmaj promast 90* and Wee1 stabilizer 0.
